The results in this text go back to ChEMBL document CHEMBL1127799, “Derivatives of a novel cyclopeptolide. 1. Synthesis, antifungal activity, and structure-activity relationships” (1994).

The MIC is the lowest concentration found to suppress growth. Read a high MIC as weaker potency.

Holding throughout (type): functional
Assay [1] deals with Candida tropicalis. Nature of the assay: Tested for minimum inhibitory concentration against Candida tropicalis 43 (C.t) at pH of 6.5. The procedure, abridged: (§1)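 Broth microdilution in malt extract broth, initial pH 4.5 or 6.5, with 1×10^3 CFU per 0.2 mL well of thawed stored cultures. Compound stocks were made in 5% DMSO/0.2% Tween 80 and diluted to final 0.05–100 μg/mL. Plates were incubated 48 h at 30 °C and read macroscopically. MIC was the lowest concentration with no detectable growth. Vehicle-only wells served as controls.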

In assay [2] the test system is Pichia kudriavzevii. Nature of the assay: Tested for minimum inhibitory concentration against Candida krusei 132 (C.k) at pH of 6.5. The procedure, abridged:
as §1

Assay [3] has as its system Pichia kudriavzevii. Nature of the assay: Tested for minimum inhibitory concentration against Candida krusei 132 (C.k) at pH of 4.5. The procedure, abridged:
as §1

Assay [4] relates to Candida albicans. Nature of the assay: Tested for minimum inhibitory concentration against Candida albicans 124 (Candida albicans) at pH of 4.5. In short, it runs like this: as §1
Assay [5] deals with Meyerozyma guilliermondii. Nature of the assay: Tested for minimum inhibitory concentration against Candida guilliermondii 80 (C.g) at pH of 6.5. In short, it runs like this:
as §1

Assay [6] has as its system Candida albicans. Nature of the assay: Tested for minimum inhibitory concentration against Candida albicans 124 (Candida albicans) at pH of 6.5. The procedure, abridged:
as §1

For assay [7], the system named is Meyerozyma guilliermondii. Nature of the assay: Tested for minimum inhibitory concentration against Candida guilliermondii 80 (C.g) at pH of 4.5. In short, it runs like this: as §1
Assay [8] deals with Candida tropicalis. Nature of the assay: Tested for minimum inhibitory concentration against Candida tropicalis 43 (C.t) at pH of 4.5. The procedure, abridged:
as §1

Each structure is given as a SMILES string. Values after ≈ are worked out from the molar mass of the structure shown.

With `CC[C@@H](C)[C@H]1C(=O)NCC(=O)N(C)[C@@H](C(C)C)C(=O)N[C@@H](Cc2ccc(OC)cc2)C(=O)O[C@H](C)C(=O)N2CCCC[C@H]2C(=O)N(C)[C@@H](C(C)C)C(=O)N[C@@H](C(C)C)C(=O)N(C)[C@@H](CCN=[N+]=[N-])C(=O)N(C)[C@@H]([C@@H](C)CC)C(=O)N1C`, the minimal inhibitory concentration (MIC) in assay [1], in assay [2], in assay [3], in assay [4], in assay [5] and in assay [6] was above 100 mg/L each time. Also, the MIC in assay [7] and in assay [8] was above 100 mg/L in each case.
As for `CC[C@@H](C)[C@H]1C(=O)NCC(=O)N(C)[C@@H](C(C)C)C(=O)N[C@@H](Cc2ccc(OC)cc2)C(=O)O[C@H](C)C(=O)N2CCCC[C@H]2C(=O)N(C)[C@@H](C(C)C)C(=O)N[C@@H](C(C)C)C(=O)N(C)[C@@H](CCOC(=O)CCC(=O)O)C(=O)N(C)[C@@H]([C@@H](C)CC)C(=O)N1C`, the minimal inhibitory concentration (MIC) in assay [1], in assay [2], in assay [3], in assay [4], in assay [5] and in assay [6] was above 100 mg/L in each case. The MIC in assay [7] and in assay [8] was above 100 mg/L each time.
On to `CC[C@@H](C)[C@H]1C(=O)NCC(=O)N(C)[C@@H](C(C)C)C(=O)N[C@@H](Cc2ccc(O)cc2)C(=O)O[C@H](C)C(=O)N2CCCC[C@H]2C(=O)N(C)[C@@H](C(C)C)C(=O)N[C@@H](C(C)C)C(=O)N(C)[C@@H](CC(=O)O)C(=O)N(C)[C@@H]([C@@H](C)CC)C(=O)N1C`, for which the MIC is 100 mg/L (≈ 89.9 µM) in assay [1]; 100 mg/L (≈ 89.9 µM) in assay [2]; above 100 mg/L in assay [3]; above 100 mg/L in assay [4]; 100 mg/L (≈ 89.9 µM) in assay [5]; 50 mg/L (≈ 44.9 µM) in assay [6]. The minimal inhibitory concentration (MIC) in assay [7] and in assay [8] was above 100 mg/L each time.
For `C=CCOc1ccc(C[C@@H]2NC(=O)[C@H](C(C)C)N(C)C(=O)CNC(=O)[C@H]([C@H](C)CC)N(C)C(=O)[C@H]([C@@H](C)CC)N(C)C(=O)[C@H](CC(=O)O)N(C)C(=O)[C@H](C(C)C)NC(=O)[C@H](C(C)C)N(C)C(=O)[C@@H]3CCCCN3C(=O)[C@@H](C)OC2=O)cc1`, the minimum inhibitory concentration (MIC) in assay [1] is 100 mg/L (≈ 86.8 µM); in assay [2] it was above 100 mg/L; in assay [3] it was 100 mg/L (≈ 86.8 µM); in assay [4], 3.13 mg/L (≈ 2.72 µM); in assay [5] it was 100 mg/L (≈ 86.8 µM); in assay [6], 6.25 mg/L (≈ 5.42 µM). Moreover, the MIC in assay [7] and in assay [8] was 100 mg/L (≈ 86.8 µM) in each case.
As for `CC[C@H](C)[C@H]1C(=O)NCC(=O)N(C)[C@@H](C(C)C)C(=O)N[C@@H](Cc2ccc(OC)cc2)C(=O)N[C@@H](C)C(=O)N[C@H](C)C(=O)N2CCCC[C@H]2C(=O)N(C)[C@@H](C(C)C)C(=O)N[C@@H](C(C)C)C(=O)N(C)[C@@H](CC(=O)O)C(=O)N(C)[C@@H]([C@@H](C)CC)C(=O)N1C`, the minimum inhibitory concentration (MIC) is above 100 mg/L in assay [1]; above 100 mg/L in assay [2]; above 100 mg/L in assay [3]; 12.5 mg/L (≈ 10.4 µM) in assay [4]; above 100 mg/L in assay [5]; above 100 mg/L in assay [6]. For the same molecule, the values for the minimal inhibitory concentration (MIC) in assay [7] and in assay [8] were 50 mg/L (≈ 41.8 µM) and 100 mg/L (≈ 83.6 µM), respectively.
On to `CC[C@H](C)[C@H]1C(=O)NCC(=O)N(C)[C@@H](C(C)C)C(=O)N[C@@H](Cc2ccc(OC)cc2)C(=O)N[C@@H](C)C(=O)N[C@@H](C)C(=O)N2CCCC[C@H]2C(=O)N(C)[C@@H](C(C)C)C(=O)N[C@@H](C(C)C)C(=O)N(C)[C@@H](CC(=O)O)C(=O)N(C)[C@@H]([C@@H](C)CC)C(=O)N1C`, for which the MIC in assay [1], in assay [2], in assay [3], in assay [4], in assay [5] and in assay [6] was above 100 mg/L in each case. In addition, the minimum inhibitory concentration (MIC) in assay [7] and in assay [8] was above 100 mg/L in each case.
